In ChEMBL document CHEMBL1667806, “Synthesis and evaluation of anti-tubercular activity of new dithiocarbamate sugar derivatives” (2011):
Converted amounts (≈) assume the structure as drawn.

Columns and labels:
[1] = microbe, parasite or virus in culture; format: functional, Mycobacterium bovis BCG str. Tokyo 172; conditions: Mycobacterium tuberculosis variant bovis BCG
[2] = system: Mycobacterium tuberculosis; assay: Antimycobacterial activity against Mycobacterium tuberculosis H37Rv; format: functional
[3] = system: Mycolicibacterium smegmatis; assay: microbe, parasite or virus in culture; format: functional; conditions: JATA 64.01
[4] = system: Mycobacterium tuberculosis; assay: Antimycobacterial activity against drug-sensitive Mycobacterium tuberculosis isolate 3; format: functional
Procedure, shortened: (§1)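 MIC by broth dilution in Middlebrook 7H9 broth supplemented with albumin, dextrose and catalase.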

[5] = system: Mycobacterium tuberculosis; assay: Antimycobacterial activity against drug-sensitive Mycobacterium tuberculosis isolate 13; format: functional
Procedure, shortened: as §1

Staphylococcus aureus [6] = assay: Antimicrobial activity against drug-sensitive Staphylococcus aureus 209PJC-1; format: functional
[7] = system: Mycobacterium tuberculosis; assay: Antimycobacterial activity against drug-sensitive Mycobacterium tuberculosis isolate 8; format: functional
Procedure, shortened: as §1

Staphylococcus aureus [8] = assay: Antimicrobial activity against drug-sensitive Staphylococcus aureus RN4220; format: functional
[9] = system: Mycobacterium tuberculosis; assay: Antimycobacterial activity against drug-sensitive Mycobacterium tuberculosis isolate 17; format: functional
Procedure, shortened: as §1

[10] = system: Mycobacterium tuberculosis; assay: Antimycobacterial activity against drug-sensitive Mycobacterium tuberculosis isolate 14; format: functional
Procedure, shortened: as §1

[11] = system: Mycobacterium tuberculosis; assay: Antimycobacterial activity against drug-sensitive Mycobacterium tuberculosis isolate 20; format: functional
Procedure, shortened: as §1

[12] = system: Mycobacterium tuberculosis; assay: Antimycobacterial activity against drug-sensitive Mycobacterium tuberculosis isolate 1; format: functional
[13] = system: Mycobacterium tuberculosis; assay: Antimycobacterial activity against drug-sensitive Mycobacterium tuberculosis isolate 5; format: functional
Procedure, shortened: as §1

Escherichia coli [14] = assay: Antimicrobial activity against drug-sensitive Escherichia coli JM109; format: functional
[15] = system: Mycobacterium tuberculosis; assay: Antimycobacterial activity against drug-sensitive Mycobacterium tuberculosis isolate 2; format: functional
Procedure, shortened: as §1

[16] = system: Mycobacterium tuberculosis; assay: Antimycobacterial activity against drug-sensitive Mycobacterium tuberculosis isolate 10; format: functional
Procedure, shortened: as §1

Mycobacterium avium = assay: microbe, parasite or virus in culture; format: functional, Mycobacterium avium subsp. avium ATCC 25291; conditions: ATCC 2529
[17] = system: Mycobacterium tuberculosis; assay: Antimycobacterial activity against drug-sensitive Mycobacterium tuberculosis isolate 9; format: functional
Procedure, shortened: as §1

[18] = system: Mycobacterium tuberculosis; assay: Antimycobacterial activity against drug-sensitive Mycobacterium tuberculosis isolate 6; format: functional
Procedure, shortened: as §1

[19] = system: Mycobacterium tuberculosis; assay: Antimycobacterial activity against drug-sensitive Mycobacterium tuberculosis isolate 16; format: functional
Procedure, shortened: as §1

[20] = microbe, parasite or virus in culture; format: functional, Mycobacterium avium subsp. hominissuis; conditions: Mycobacterium avium, 104
Pseudomonas aeruginosa = assay: Antibacterial activity against drug-sensitive Pseudomonas aeruginosa PAO1; format: functional
[21] = system: Mycobacterium tuberculosis; assay: Antimycobacterial activity against drug-sensitive Mycobacterium tuberculosis isolate 15; format: functional
Procedure, shortened: as §1

Enterococcus faecalis [22] = assay: Antimicrobial activity against AGs-resistant Enterococcus faecalis ATCC 19434; format: functional
[23] = system: Mycobacterium tuberculosis; assay: Antimycobacterial activity against drug-sensitive Mycobacterium tuberculosis isolate 4; format: functional
Procedure, shortened: as §1

[24] = system: Mycobacterium tuberculosis; assay: Antimycobacterial activity against drug-sensitive Mycobacterium tuberculosis isolate 11; format: functional
Procedure, shortened: as §1

Enterococcus faecalis [25] = assay: Antimicrobial activity against AGs-resistant Enterococcus faecalis ATCC 19433; format: functional
[26] = system: Mycobacterium tuberculosis; assay: Antimycobacterial activity against drug-sensitive Mycobacterium tuberculosis isolate 19; format: functional
Procedure, shortened: as §1

Staphylococcus aureus [27] = assay: Antimicrobial activity against methicillin-resistant Staphylococcus aureus MF490; format: functional
Klebsiella pneumoniae = assay: Antibacterial activity against […] Klebsiella pneumoniae ATCC BAA-1705; format: functional
Staphylococcus aureus [28] = assay: Antimicrobial activity against Staphylococcus aureus; format: functional
[29] = system: Mycobacterium tuberculosis; assay: Antimycobacterial activity against drug-sensitive Mycobacterium tuberculosis isolate 12; format: functional
Procedure, shortened: as §1

Staphylococcus aureus [30] = assay: microbe, parasite or virus in culture; format: functional; conditions: 873
[31] = system: Mycobacterium tuberculosis; assay: Antimycobacterial activity against drug-sensitive Mycobacterium tuberculosis isolate 7; format: functional
Procedure, shortened: as §1

Escherichia coli [32] = assay: Antimicrobial activity against Escherichia coli DH5alpha; format: functional; conditions: DH5[alpha]
[33] = system: Mycobacterium tuberculosis; assay: Antimycobacterial activity against drug-sensitive Mycobacterium tuberculosis isolate 18; format: functional
Procedure, shortened: as §1

For S=C([S-])N(c1c[nH]cn1)c1c[nH]cn1.[Na+], the MIC [1] was 12.5 µg/mL, the MIC [2] was 6.25 µg/mL and the MIC [3] was over 100 µg/mL.

For CC(=O)N[C@@H]1[C@@H](O)[C@H](O)[C@@H](CO)O[C@H]1SC(=S)N1CCCC1, the MIC [4] was 6.25 µg/mL (≈ 17.8 µM), the MIC [5] was 12.5 µg/mL (≈ 35.7 µM) and the MIC [1] was 12.5 µg/mL (≈ 35.7 µM). It also gave an MIC (Staphylococcus aureus [6]) of over 128 µg/mL, an MIC [7] of 12.5 µg/mL (≈ 35.7 µM) and an MIC (Staphylococcus aureus [8]) of over 128 µg/mL. For the same molecule, the MIC [9] was 6.25 µg/mL (≈ 17.8 µM), the MIC [10] was 6.25 µg/mL (≈ 17.8 µM) and the MIC [2] was 6.25 µg/mL (≈ 17.8 µM). For the same molecule, the MIC [11] was 12.5 µg/mL (≈ 35.7 µM), the MIC [12] was 6.25 µg/mL (≈ 17.8 µM) and the MIC [13] was 6.25 µg/mL (≈ 17.8 µM). The MIC (Escherichia coli [14]) was over 128 µg/mL, the MIC [15] was 6.25 µg/mL (≈ 17.8 µM) and the MIC [16] was 6.25 µg/mL (≈ 17.8 µM). It also gave an MIC (Mycobacterium avium) of 50 µg/mL (≈ 143 µM), an MIC [17] of 6.25 µg/mL (≈ 17.8 µM) and an MIC [18] of 6.25 µg/mL (≈ 17.8 µM). The MIC [19] was 6.25 µg/mL (≈ 17.8 µM), the MIC [20] was 100 µg/mL (≈ 285 µM) and the MIC (Pseudomonas aeruginosa) was over 128 µg/mL. For the same molecule, the MIC [21] was 6.25 µg/mL (≈ 17.8 µM), the MIC (Enterococcus faecalis [22]) was over 128 µg/mL and the MIC [23] was 6.25 µg/mL (≈ 17.8 µM). It also gave an MIC [24] of 6.25 µg/mL (≈ 17.8 µM), an MIC (Enterococcus faecalis [25]) of over 128 µg/mL and an MIC [26] of 6.25 µg/mL (≈ 17.8 µM). It also gave an MIC (Staphylococcus aureus [27]) of over 128 µg/mL, an MIC (Klebsiella pneumoniae) of over 128 µg/mL and an MIC (Staphylococcus aureus [28]) of over 100 µg/mL. The MIC [29] was 6.25 µg/mL (≈ 17.8 µM), the MIC (Staphylococcus aureus [30]) was over 100 µg/mL and the MIC [31] was 12.5 µg/mL (≈ 35.7 µM). The MIC (Escherichia coli [32]) was over 100 µg/mL and the MIC [33] was 6.25 µg/mL (≈ 17.8 µM).

CCC(=O)N[C@@H]1[C@@H](O)[C@H](O)[C@@H](CO)O[C@H]1SC(=S)N(C)C gave an MIC [2] of 50 µg/mL (≈ 148 µM).

Molecule CN(C)C(=S)S[C@@H]1O[C@H](CO)[C@@H](O)[C@H](O)[C@H]1NC(=O)C1CC1 has an MIC [2] of 50 µg/mL (≈ 143 µM).

In the case of CN(C)C(=S)S[C@@H]1O[C@H](CO)[C@@H](O)[C@H](O)[C@H]1NC(=O)c1ccccc1, the MIC [2] is reported as 100 µg/mL (≈ 259 µM).

In the case of CCCCCCCCCCCCCCCCCC(=O)N[C@@H]1[C@@H](O)[C@H](O)[C@@H](CO)O[C@H]1SC(=S)N(C)C, the MIC [2] is reported as 100 µg/mL (≈ 182 µM).

CN(C)C(=S)S[C@@H]1O[C@H](CO)[C@@H](O)[C@H](O)[C@H]1N showed an MIC [2] of 50 µg/mL (≈ 177 µM).

CC(=O)N[C@@H]1[C@@H](O)[C@H](O)[C@@H](CO)O[C@H]1SC(=S)N(C)C showed an MIC [1] of 31.3 µg/mL (≈ 96.5 µM), an MIC [2] of 25 µg/mL (≈ 77.1 µM) and an MIC (Mycobacterium avium) of over 100 µg/mL. For the same molecule, the MIC [20] was over 100 µg/mL, the MIC (Staphylococcus aureus [28]) was over 100 µg/mL and the MIC (Staphylococcus aureus [30]) was over 100 µg/mL. It also gave an MIC (Escherichia coli [32]) of over 100 µg/mL.

Molecule NCC[C@H](O)C(=O)N[C@@H]1C[C@H](N)[C@@H](O[C@H]2O[C@H](CN)[C@@H](O)[C@H](O)[C@H]2O)[C@H](O)[C@H]1O[C@H]1O[C@H](CO)[C@@H](O)[C@H](N)[C@H]1O [AMIKACIN] has an MIC (Staphylococcus aureus [6]) of 0.5 µg/mL (≈ 0.854 µM), an MIC (Staphylococcus aureus [8]) of 4 µg/mL (≈ 6.83 µM) and an MIC (Escherichia coli [14]) of 0.5 µg/mL (≈ 0.854 µM). For the same molecule, the MIC (Pseudomonas aeruginosa) was 2 µg/mL (≈ 3.42 µM), the MIC (Enterococcus faecalis [22]) was 32 µg/mL (≈ 54.6 µM) and the MIC (Enterococcus faecalis [25]) was over 128 µg/mL. For the same molecule, the MIC (Staphylococcus aureus [27]) was over 128 µg/mL and the MIC (Klebsiella pneumoniae) was 32 µg/mL (≈ 54.6 µM).

Work on CC1(C)S[C@@H]2[C@H](NC(=O)[C@H](N)c3ccccc3)C(=O)N2[C@H]1C(=O)O [AMPICILLIN] yielded an MIC [1] of 12.5 µg/mL (≈ 35.8 µM), an MIC [2] of 12.5 µg/mL (≈ 35.8 µM) and an MIC (Staphylococcus aureus [28]) of 50 µg/mL (≈ 143 µM). The MIC (Staphylococcus aureus [30]) was over 100 µg/mL and the MIC (Escherichia coli [32]) was over 100 µg/mL.

With O=C(O)c1cn(C2CC2)c2cc(N3CCNCC3)c(F)cc2c1=O [CIPROFLOXACIN] the MIC [1] was 0.1 µg/mL (≈ 0.302 µM), the MIC [2] was 0.39 µg/mL (≈ 1.18 µM) and the MIC (Mycobacterium avium) was 1.56 µg/mL (≈ 4.71 µM). For the same molecule, the MIC [20] was 0.39 µg/mL (≈ 1.18 µM) and the MIC (Staphylococcus aureus [28]) was 0.2 µg/mL (≈ 0.604 µM).
